The source of these data is publication PMC3158287 (Nature chemical biology, 2011).

Holding throughout (assay type): cell-based, human
One assay has as its system CERT. The experiment in a line: CERT protein amount in treated cells. The note with it: GI90 concentration, HCT-116 or A549 cells.
In assay [1] the test system is ceramide labeling in HCT-116 cells. The experiment in a line: Ceramide labeling, [3H]serine pulse labeling, HCT-116. The following applies: range of concentrations.
Assay [2] deals with HCT-116 p21^−/− cells stably transfected with shOSBP or shNT. In words: OSBP shRNA knockdown and dose-shift experiment. The note with it: 72 h. An outline of the steps:
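HCT-116 p21−/− cells were stably transfected with OSBP-targeting or nontargeting shRNA in the pSIREN-RetroQ vector. […] Values are mean ± s.d. of 3–4 experiments, compared with shNT cells by two-tailed Student's t-test.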

Take `COc1ccc(C(=O)O[C@H]2[C@H](O[C@@H]3[C@@H](OC(C)=O)[C@H](O[C@H]4C[C@H]5[C@@H]6CC=C7C[C@@H](O)CC[C@]7(C)[C@H]6CC[C@]5(C)[C@@]4(O)[C@H](C)C(=O)CCC(C)C)OC[C@@H]3O)OC[C@@H](O)[C@@H]2O)cc1` [OSW-1]: in the assay with CERT, the “Amount of CERT protein” value is given as “not affected”. The “Effect on ceramide labeling” value in assay [1] is on record as “no effect”.
Take `CC(C)=CCC/C(C)=C/Cc1c(O)cc(/C=C/c2cc(O)c3c(c2)C[C@@H]2C(C)(C)[C@H](O)[C@H](O)C[C@@]2(C)O3)cc1O` [schweinfurthin A]: in assay [2], the “Sensitization by OSBP shRNA knockdown (GI50 shift shOSBP vs shNT)” value is recorded as “nine”.
